Laboratory results reported in ChEMBL document CHEMBL4382258, “Design and Optimization of Sulfone Pyrrolidine Sulfonamide Antagonists of Transient Receptor Potential Vanilloid-4 with in Vivo Activity in a Pulmonary Edema Model” (J Med Chem, 2018).
Values after ≈ are worked out from the molar mass of the structure shown.

Assays:
[1] = target: T1, Transient receptor potential cation channel subfamily V member 4 (Homo sapiens, UniProt Q9HBA0); assay: Antagonist activity at human TRPV4 expressed in HEK cells assessed as inhibition of GSK634775-induced Ca2+ influx by FLIPR assay; assay type: cell-based
T1 sequence (Q9HBA0 whole entry, the tested form may be a part): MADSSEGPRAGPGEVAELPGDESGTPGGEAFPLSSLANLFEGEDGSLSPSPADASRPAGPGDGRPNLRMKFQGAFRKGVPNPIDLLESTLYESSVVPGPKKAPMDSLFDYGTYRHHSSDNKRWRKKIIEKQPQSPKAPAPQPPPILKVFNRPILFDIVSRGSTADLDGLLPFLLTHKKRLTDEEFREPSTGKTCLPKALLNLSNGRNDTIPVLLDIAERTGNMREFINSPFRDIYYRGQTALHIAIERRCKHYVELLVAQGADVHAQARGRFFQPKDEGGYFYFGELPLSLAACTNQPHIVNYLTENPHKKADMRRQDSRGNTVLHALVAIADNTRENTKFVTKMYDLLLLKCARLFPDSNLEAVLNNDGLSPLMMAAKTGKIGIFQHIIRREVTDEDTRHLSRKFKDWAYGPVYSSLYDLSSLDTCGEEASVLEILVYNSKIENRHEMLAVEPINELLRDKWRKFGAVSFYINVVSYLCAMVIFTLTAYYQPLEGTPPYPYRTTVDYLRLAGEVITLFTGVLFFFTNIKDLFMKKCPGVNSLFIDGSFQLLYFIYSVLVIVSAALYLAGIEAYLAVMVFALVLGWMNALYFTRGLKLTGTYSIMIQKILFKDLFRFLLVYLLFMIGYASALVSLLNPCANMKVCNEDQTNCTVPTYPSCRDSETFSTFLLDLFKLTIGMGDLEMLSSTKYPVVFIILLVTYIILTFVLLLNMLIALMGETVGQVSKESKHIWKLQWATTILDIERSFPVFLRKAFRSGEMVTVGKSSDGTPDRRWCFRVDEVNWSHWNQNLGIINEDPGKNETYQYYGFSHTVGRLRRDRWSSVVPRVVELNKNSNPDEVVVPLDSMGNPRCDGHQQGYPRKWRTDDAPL

[2] = Clearance adjusted for unbound fraction in Sprague-Dawley rat at 1 mg/kg, iv administered as 30 mins infusion by LC/MS/MS analysis; assay type: ADME, organism-based; conditions: in vivo, 0.5 h
[3] = Clearance in Sprague-Dawley rat at 1 mg/kg, iv administered as 30 mins infusion by LC/MS/MS analysis; assay type: ADME, organism-based; conditions: in vivo
[4] = Volume of distribution at steady state in Sprague-Dawley rat at 1 mg/kg, iv or 2 mg/kg, po by LC/MS/MS analysis; assay type: ADME, organism-based; conditions: in vivo, read-out: Vdss
[5] = MRT in Sprague-Dawley rat at 1 mg/kg, iv or 2 mg/kg, po by LC/MS/MS analysis; assay type: ADME, organism-based; conditions: in vivo
[6] = Oral bioavailability in Sprague-Dawley rat at 2 mg/kg by LC/MS/MS analysis; assay type: ADME, organism-based; conditions: in vivo
[7] = Metabolic stability in rat liver microsomes assessed as parent compound remaining after 30 mins; assay type: ADME, Microsome; conditions: read-out: Stability
In short: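 Rat liver microsomes incubated 30 min with glutathione for trapping; parent remaining measured.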

[8] = target: T1, Transient receptor potential cation channel subfamily V member 4; assay: Antagonist activity at human TRPV4 expressed in BHK/AC9 cells assessed as inhibition of GSK634775-induced […] pre-incubated for 10 mins followed by agonist addition by Fluo-4-AM dye-based FLIPR assay; assay type: cell-based
[9] = target: T1, Transient receptor potential cation channel subfamily V member 4; assay: Antagonist activity at human TRPV4 expressed in HEK cells assessed as inhibition of GSK634775-induced […] pre-incubated for 10 mins followed by agonist addition by Fluo-4-AM dye-based FLIPR assay; assay type: cell-based
In short: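 TRPV4 from human recombinant channels in HEK cells; block of calcium mobilization evoked by agonist GSK634775, read on a fluorescent imaging plate reader; reported potency is an average of repeat determinations.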

HepG2 [10] = assay: Induction of phospholipidosis in human HepG2 cells after 72 hrs by fluorescence assay; assay type: cell-based; conditions: hepg2, 72 h
HepG2 [11] = assay: Induction of phospholipidosis in human HepG2 cells after 72 hrs by fluorescence assay relative to control; assay type: cell-based; conditions: hepg2, 72 h
[12] = Lipophilicity, chromatographic hydrophobicity index of the compound in immobilized artificial membrane
[13] = target: Voltage-gated inwardly rectifying potassium channel KCNH2 (Homo sapiens, UniProt Q12809); assay: Inhibition of human ERG expressed in CHO cells by Qpatch assay
Voltage-gated inwardly rectifying potassium channel KCNH2, sequence (Q12809 whole entry): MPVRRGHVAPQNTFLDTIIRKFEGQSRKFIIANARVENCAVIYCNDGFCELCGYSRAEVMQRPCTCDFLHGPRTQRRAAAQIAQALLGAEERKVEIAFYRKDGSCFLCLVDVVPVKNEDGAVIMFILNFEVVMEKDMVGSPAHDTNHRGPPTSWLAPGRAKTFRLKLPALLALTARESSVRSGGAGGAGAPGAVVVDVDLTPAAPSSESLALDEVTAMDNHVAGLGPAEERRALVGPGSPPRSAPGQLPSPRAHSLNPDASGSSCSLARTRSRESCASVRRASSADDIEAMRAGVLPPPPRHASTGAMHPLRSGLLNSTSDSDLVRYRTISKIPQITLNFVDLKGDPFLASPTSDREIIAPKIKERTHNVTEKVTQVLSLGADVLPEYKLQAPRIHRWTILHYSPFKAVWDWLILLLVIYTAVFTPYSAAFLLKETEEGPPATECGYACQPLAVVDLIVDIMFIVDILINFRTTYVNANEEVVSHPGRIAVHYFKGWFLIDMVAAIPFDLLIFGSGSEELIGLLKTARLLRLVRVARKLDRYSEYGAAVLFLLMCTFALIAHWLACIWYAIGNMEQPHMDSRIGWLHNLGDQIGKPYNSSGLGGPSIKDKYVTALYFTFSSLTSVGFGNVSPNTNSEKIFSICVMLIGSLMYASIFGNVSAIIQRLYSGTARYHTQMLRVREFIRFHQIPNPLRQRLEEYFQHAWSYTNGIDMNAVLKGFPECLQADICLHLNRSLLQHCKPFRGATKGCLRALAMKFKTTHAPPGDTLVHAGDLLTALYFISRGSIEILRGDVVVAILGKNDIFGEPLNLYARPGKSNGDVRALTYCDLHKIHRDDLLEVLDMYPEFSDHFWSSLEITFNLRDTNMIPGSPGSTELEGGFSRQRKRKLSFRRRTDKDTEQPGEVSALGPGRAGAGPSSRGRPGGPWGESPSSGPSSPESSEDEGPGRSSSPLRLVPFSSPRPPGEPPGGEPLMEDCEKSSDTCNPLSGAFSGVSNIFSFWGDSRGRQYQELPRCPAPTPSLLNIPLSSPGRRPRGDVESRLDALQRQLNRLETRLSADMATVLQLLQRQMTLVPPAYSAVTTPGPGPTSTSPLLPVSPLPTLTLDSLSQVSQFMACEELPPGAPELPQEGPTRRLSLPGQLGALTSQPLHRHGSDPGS

[14] = Kinetic aqueous solubility of the compound by chemiluminescence nitrogen detection analysis; conditions: buffer
[15] = target: Transient receptor potential cation channel subfamily V member 4 (Rattus norvegicus, UniProt Q9ERZ8); assay: Antagonist activity at rat TRPV4 expressed in BHK/AC9 cells assessed as inhibition of GSK634775-induced […] pre-incubated for 10 mins followed by agonist addition by Fluo-4-AM dye-based FLIPR assay; assay type: cell-based
Transient receptor potential cation channel subfamily V member 4 (Rattus norvegicus, UniProt Q9ERZ8), sequence (Q9ERZ8 whole entry, the tested form may be a part): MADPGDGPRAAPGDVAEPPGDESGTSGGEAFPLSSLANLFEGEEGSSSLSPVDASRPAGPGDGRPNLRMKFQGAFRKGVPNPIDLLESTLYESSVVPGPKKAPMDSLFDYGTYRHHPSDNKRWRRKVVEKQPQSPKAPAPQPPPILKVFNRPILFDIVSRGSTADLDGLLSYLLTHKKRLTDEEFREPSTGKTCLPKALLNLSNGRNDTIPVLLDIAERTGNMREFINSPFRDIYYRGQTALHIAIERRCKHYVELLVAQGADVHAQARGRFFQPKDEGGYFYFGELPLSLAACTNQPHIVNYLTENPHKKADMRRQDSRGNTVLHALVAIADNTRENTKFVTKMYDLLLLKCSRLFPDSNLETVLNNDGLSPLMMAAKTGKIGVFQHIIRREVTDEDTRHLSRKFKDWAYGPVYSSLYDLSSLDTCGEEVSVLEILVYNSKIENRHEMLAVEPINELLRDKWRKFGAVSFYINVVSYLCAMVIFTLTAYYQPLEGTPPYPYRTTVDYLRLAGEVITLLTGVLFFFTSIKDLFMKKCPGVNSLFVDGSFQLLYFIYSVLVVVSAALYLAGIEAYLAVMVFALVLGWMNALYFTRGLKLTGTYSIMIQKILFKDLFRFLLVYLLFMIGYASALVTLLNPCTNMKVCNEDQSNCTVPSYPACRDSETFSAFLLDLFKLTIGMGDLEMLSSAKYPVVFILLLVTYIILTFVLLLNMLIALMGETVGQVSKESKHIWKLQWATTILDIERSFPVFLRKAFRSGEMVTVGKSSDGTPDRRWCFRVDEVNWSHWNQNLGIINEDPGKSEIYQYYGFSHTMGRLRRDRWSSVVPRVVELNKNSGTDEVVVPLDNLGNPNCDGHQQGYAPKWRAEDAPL

[16] = Fraction unbound in Sprague-Dawley rat heart failure-induced pulmonary edema model at 0.09 to 0.78 mg/kg, iv bolus loading dose followed by 0.07 to 0.6 ug/kg/min, iv continuous infusion dose for 60 mins; assay type: ADME, organism-based; conditions: in vivo
Rattus norvegicus [17] = assay: Reversal of heart failure-induced pulmonary edema in Sprague-Dawley rat assessed as inhibition of GSK1016790A-induced increase in lung wet weight to body weight ratio at 0.09 to 0.78 mg/kg, iv bolus loading dose followed by 0.07 to 0.6 ug/kg/min, iv continuous infusion dose for 60 mins prior to agonist administration; assay type: functional, organism-based
In short: (§1)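 Rats given vehicle or antagonist by i.v. infusion, then agonist GSK1016790A i.v. at 10 µg/kg/min for 10 min (100 µg/kg total). Edema scored as wet lung weight/body weight ratio against naïve animals; inhibition computed from the agonist response; mean ± SEM.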

Cytochrome P450 3A4 [18] = target: T2, Cytochrome P450 3A4 (Homo sapiens, UniProt P08684); assay: Reversible inhibition of CYP3A4 (unknown origin) in presence of NADPH by vivid red substrate-based assay
T2 sequence (P08684 whole entry, the tested form may be a part): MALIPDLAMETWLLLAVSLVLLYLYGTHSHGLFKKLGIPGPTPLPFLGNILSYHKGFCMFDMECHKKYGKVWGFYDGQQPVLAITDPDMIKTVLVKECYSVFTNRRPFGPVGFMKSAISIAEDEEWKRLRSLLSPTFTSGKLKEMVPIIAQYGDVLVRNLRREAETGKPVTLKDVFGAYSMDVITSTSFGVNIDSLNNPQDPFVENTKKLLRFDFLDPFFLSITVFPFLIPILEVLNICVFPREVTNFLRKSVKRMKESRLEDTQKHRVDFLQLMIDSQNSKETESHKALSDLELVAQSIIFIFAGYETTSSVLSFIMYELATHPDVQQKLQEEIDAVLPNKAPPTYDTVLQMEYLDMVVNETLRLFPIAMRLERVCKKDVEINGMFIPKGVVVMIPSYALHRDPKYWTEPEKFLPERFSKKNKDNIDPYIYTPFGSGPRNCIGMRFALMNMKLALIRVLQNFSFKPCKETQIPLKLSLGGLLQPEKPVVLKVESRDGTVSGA

[19] = Plasma concentration in Sprague-Dawley rat heart failure-induced pulmonary edema model at 0.09 mg/kg, iv bolus loading dose followed by 0.07 ug/kg/min, iv continuous infusion dose for 60 mins; assay type: ADME, organism-based
[20] = Plasma concentration in Sprague-Dawley rat heart failure-induced pulmonary edema model at 0.26 mg/kg, iv bolus loading dose followed by 0.2 ug/kg/min, iv continuous infusion dose for 60 mins; assay type: ADME, organism-based
[21] = Plasma concentration in Sprague-Dawley rat heart failure-induced pulmonary edema model at 0.78 mg/kg, iv bolus loading dose followed by 0.6 ug/kg/min, iv continuous infusion dose for 60 mins; assay type: ADME, organism-based
Rattus norvegicus [22] = assay: Reversal of heart failure-induced pulmonary edema in Sprague-Dawley rat assessed as inhibition of GSK1016790A-induced increase in lung wet weight to body weight ratio at 0.26 mg/kg, iv bolus loading dose followed by 0.2 ug/kg/min, iv continuous infusion dose for 60 mins prior to agonist administration relative to control; assay type: functional; in short: as §1
Cytochrome P450 3A4 [23] = target: T2, Cytochrome P450 3A4; conditions: 100 µM
[24] = pH 10.5 – pH 7.4
[25] = Permeability of the compound by PAMPA; assay type: ADME; conditions: read-out: permeability
[26] = target: T1, Transient receptor potential cation channel subfamily V member 4; assay: Antagonist activity at TRPV4 (unknown origin)

Row | Structure (SMILES) | CL free [2] [mL/min/kg] | clearance [3] [mL/min/kg] | Vd [4] [L/kg] | MRT [5] [h] | bioavailability [6] [%] | IC50 [8] [nM] | IC50 [9] [nM] | other results
1 | O=C(NC1(c2ccccc2)CC1)c1c(CN2CCC(N3CCCCC3)CC2)c(-c2cccc(C(F)(F)F)c2)nc2cc(Br)ccc12 | – | – | – | – | – | – | – | IC50 [1]: 50 nM
2 | N#Cc1ccc(S(=O)(=O)N2C[C@H](S(=O)(=O)c3ccc(Cl)cn3)[C@](O)(CO)C2)c(Cl)c1 | 11 | 23 | 2 | 1.4 | 62 | – | – | –
3 | N#Cc1ccc(S(=O)(=O)[C@H]2CN(S(=O)(=O)c3ccc(Cl)cc3Cl)C[C@@]2(O)CO)cc1F | 14 | 25 | 1.2 | 0.8 | 51 | 2 | – | remaining at 0.5 h [7]: 46%
4 | N#Cc1ccc(S(=O)(=O)N2C[C@H](S(=O)(=O)c3ccc(Cl)cc3)[C@](O)(CO)C2)c(C(F)(F)F)n1 | 66 | 310 | 3.6 | 0.2 | 8 | 20 | – | –
5 | N#Cc1ccc(S(=O)(=O)[C@@H]2CN(S(=O)(=O)c3ccc(Cl)cc3Cl)C[C@]2(O)CO)cc1 | – | – | – | – | – | – | 159 | –
6 | N#Cc1ccc(S(=O)(=O)N2C[C@H](S(=O)(=O)c3ccc(Cl)cc3)[C@](O)(CO)C2)cn1 | 1.2 | 22 | 4.1 | 3 | 62 | 631 | – | –
7 | N#Cc1ccc(S(=O)(=O)N2C[C@H](S(=O)(=O)c3ccc(Cl)cc3)[C@](O)(CN)C2)c(Cl)c1 | 2.7 | 12 | 4 | 5.7 | 22 | – | – | pMED (HepG2 [10]): 4.7; Activity (HepG2 [11]): 425%
8 | N#Cc1ccc(S(=O)(=O)N2C[C@H](S(=O)(=O)c3ccc(Cl)cn3)[C@@](O)(CN)C2)c(Cl)c1 | 1.7 | 1.7 | 0.2 | 2.2 | 56 | 0.5 | – | CHI [12]: 36; IC50 [13]: 8000 nM; solubility kinetic [14]: 500 µM (≈ 246 µg/mL); IC50 [15]: 1 nM; fraction unbound at 1 h [16]: 0.014; fIC50 (Rattus norvegicus [17]): 8.5 nM; IC50 (Rattus norvegicus [17]; Rattus norvegicus, Sprague-Dawley): 611 nM; IC50 (Cytochrome P450 3A4 [18]): 4000 nM; pMED (HepG2 [10]): < 4; concentration at 1 h [19]: 400 nM; concentration at 1 h [20]: 2100 nM; concentration at 1 h [21]: 4500 nM; inhibition (INH) (Rattus norvegicus [22]): 88%; TDI (Cytochrome P450 3A4 [23]): Not Active; ΔCHI [24]: 3.7
9 | N#Cc1ccc(O[C@H]2CN(S(=O)(=O)c3ccc(Cl)cc3Cl)C[C@@H]2O)cc1 | – | – | – | – | – | – | 32 | –
10 | N#Cc1ccc(S(=O)(=O)N2C[C@H](S(=N)(=O)c3ccc(Cl)cc3)[C@](O)(CO)C2)c(Cl)c1 (some centres undefined) | 4.8 | 52 | 3.2 | 1 | 38 | 20 | – | –
11 | N#Cc1ccc(S(=O)(=O)[C@H]2CN(S(=O)(=O)c3ccc(Cl)cc3Cl)C[C@@H]2O)cc1 | 30 | 9 | 1.1 | 2 | 100 | – | 25 | Papp [25]: 78 ×10⁻⁶ cm/s
12 | N#Cc1ccc(S(=O)(=O)[C@@H]2CN(S(=O)(=O)c3ccc(Cl)cc3Cl)C[C@@]2(O)CO)cc1 | – | – | – | – | – | – | 1590 | –
13 | N#Cc1ccc(S(=N)(=O)N2C[C@H](S(=O)(=O)c3ccc(Cl)cc3)[C@](O)(CO)C2)c(Cl)c1 (some centres undefined) | 8.9 | 48 | 2.7 | 0.9 | 80 | 40 | – | –
14 | CC(C)(C)c1cc(N2C[C@@]3(CCC[C@](C)(Cn4cnc5ccc(C#N)cc54)C3)OC2=O)no1 | – | – | – | – | – | – | – | IC50 [26]: 7.5 nM
15 | N#Cc1ccc(O[C@H]2CN(S(=O)(=O)c3ccc(Cl)cc3Cl)C[C@@]2(O)CO)cc1 | 15 | 74 | 2.4 | 0.6 | 46 | – | – | Papp [25]: 37 ×10⁻⁶ cm/s
16 | N#Cc1ccc(S(=O)(=O)[C@H]2CN(S(=O)(=O)c3ccc(Cl)cc3Cl)C[C@@]2(O)CO)cc1 | 9 | 25 | 2.3 | 1.7 | 100 | – | 7.9 | remaining at 0.5 h [7]: 89%; Papp [25]: 45 ×10⁻⁶ cm/s
17 | N#Cc1ccc(S(=O)(=O)[C@H]2CN(S(=O)(=O)c3ccc(Cl)cc3Cl)C[C@]2(O)CO)cc1 | – | – | – | – | – | – | 50 | –
18 | N#Cc1ccc(S(=O)(=O)[C@H]2CN(S(=O)(=O)c3ccc(C#N)cc3Cl)C[C@@]2(O)CO)cc1 | 4 | 35 | 2.2 | 1 | 15 | 3.2 | – | Papp [25]: 35 ×10⁻⁶ cm/s; solubility kinetic [14]: 400 µM (≈ 193 µg/mL)
19 | N#Cc1ccc(S(=O)(=O)N2C[C@H](S(=O)(=O)c3ccc(Cl)cn3)[C@](O)(CN)C2)c(Cl)c1 | 3.8 | 12 | 1.3 | 1.9 | 64 | 0.5 | – | CHI [12]: 42; IC50 [13]: 8000 nM; solubility kinetic [14]: 500 µM (≈ 246 µg/mL); IC50 (Cytochrome P450 3A4 [18]): 300 nM; pMED (HepG2 [10]): < 4; TDI (Cytochrome P450 3A4 [23]): Not Active; ΔCHI [24]: -2.2
20 | N#Cc1ccc(S(=O)(=O)[C@H]2CN(S(=O)(=O)c3ccc(Cl)cc3C#N)C[C@@]2(O)CO)cc1 | 7 | 82 | 2.6 | 0.5 | 25 | 2 | – | solubility kinetic [14]: 380 µM (≈ 183 µg/mL)
